Results as given in ChEMBL document CHEMBL2150942, “Synthesis and antibacterial activity of novel 1,3-diphenyl-1H-pyrazoles functionalized with phenylalanine-derived rhodanines” (Eur J Med Chem, 2012).
Values after ≈ are worked out from the molar mass of the structure shown.

How the values were obtained:
[1] = test system: Escherichia coli; assay: Antibacterial activity against Escherichia coli CCARM 1356 after 20 hrs by two fold serial dilution assay; format: functional; conditions: CCARM 1356, 20 h
[2] = test system: Staphylococcus aureus; assay: Antibacterial activity against quinolone-resistant Staphylococcus aureus CCARM 3519 after 20 hrs by two fold serial dilution assay; format: functional; conditions: CCARM 3519, 20 h
[3] = test system: Staphylococcus aureus; assay: Antibacterial activity against methicillin-resistant Staphylococcus aureus CCARM 3167 after 20 hrs by two fold serial dilution assay; format: functional; conditions: CCARM 3167, 20 h
[4] = test system: Escherichia coli; assay: Antibacterial activity against Escherichia coli CCARM 1924 after 20 hrs by two fold serial dilution assay; format: functional; conditions: CCARM 1924, 20 h
[5] = test system: Staphylococcus aureus; assay: Antibacterial activity against methicillin-resistant Staphylococcus aureus CCARM 3506 after 20 hrs by two fold serial dilution assay; format: functional; conditions: CCARM 3506, 20 h
[6] = test system: Staphylococcus aureus; assay: Antibacterial activity against Staphylococcus aureus RN4220 after 20 hrs by two fold serial dilution assay; format: functional; conditions: RN4220, 20 h
[7] = test system: Staphylococcus aureus; assay: Antibacterial activity against quinolone-resistant Staphylococcus aureus CCARM 3505 after 20 hrs by two fold serial dilution assay; format: functional; conditions: CCARM 3505, 20 h
[8] = test system: Staphylococcus aureus; assay: Antibacterial activity against Staphylococcus aureus KCTC 503 after 20 hrs by two fold serial dilution assay; format: functional; conditions: KCTC 503, 20 h
[9] = test system: Staphylococcus aureus; assay: Ratio of norfloxacin MIC to compound MIC for methicillin-resistant Staphylococcus aureus CCARM 3506; format: functional
[10] = test system: Staphylococcus aureus; assay: Ratio of norfloxacin MIC to compound MIC for methicillin-resistant Staphylococcus aureus CCARM 3167; format: functional
[11] = test system: HeLa; assay: Cytotoxicity against human HeLa cells assessed as decrease in cell viability at 1 ug/mL after 48 hrs by MTT assay; format: cell-based
Method in brief: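 HeLa cells (DMEM, 10% FBS, antibiotics, 37 °C, 5% CO₂) were seeded at about 1 × 10⁴ cells/well, left overnight, then exposed to compound for 48 h. Viability was read by MTT (5 mg/ml stock, 4 h), with formazan dissolved in DMSO and absorbance taken at 570 nm. Assay performed four times.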

[12] = test system: HeLa; assay: Cytotoxicity against human HeLa cells after 48 hrs by MTT assay; format: cell-based
Method in brief: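 HeLa cells grown in DMEM with 10% FBS and penicillin-streptomycin at 37 °C in 5% CO₂, passaged three times. About 1 × 10⁴ cells/well were seeded and attached overnight, then given a range of compound concentrations for 48 h. MTT (5 mg/ml stock) was added for 4 h, formazan dissolved in DMSO, and OD read at 570 nm. Run four times; IC50 was the concentration giving 50% growth inhibition.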

Compound	MIC [1] [µg/mL]	MIC [2] [µg/mL]	MIC [3] [µg/mL]	MIC [4] [µg/mL]	MIC [5] [µg/mL]	MIC [6] [µg/mL]	MIC [7] [µg/mL]	MIC [8] [µg/mL]	Ratio [9]	Ratio [10]	Activity [11]	IC50 [12] [µg/mL]
O=C(O)[C@@H](Cc1ccccc1)N1C(=O)/C(=C/c2cn(-c3ccccc3)nc2-c2ccc(Cl)cc2)SC1=S	> 64	2 (≈ 3.66 µM)	2 (≈ 3.66 µM)	> 64	2 (≈ 3.66 µM)	2 (≈ 3.66 µM)	2 (≈ 3.66 µM)	2 (≈ 3.66 µM)				
O=C(O)[C@@H](Cc1ccccc1)N1C(=O)/C(=C/c2cn(-c3ccccc3)nc2-c2ccc(Cl)cc2Cl)SC1=S	> 64	1 (≈ 1.72 µM)	1 (≈ 1.72 µM)	> 64	1 (≈ 1.72 µM)	2 (≈ 3.45 µM)	2 (≈ 3.45 µM)	2 (≈ 3.45 µM)	4	8		
Cc1ccc(-c2nn(-c3ccccc3)cc2/C=C2\SC(=S)N([C@H](Cc3ccccc3)C(=O)O)C2=O)c(C)c1	> 64	1 (≈ 1.85 µM)	2 (≈ 3.71 µM)	> 64	2 (≈ 3.71 µM)	2 (≈ 3.71 µM)	2 (≈ 3.71 µM)	2 (≈ 3.71 µM)				
Cc1ccc(-c2nn(-c3ccccc3)cc2/C=C2\SC(=S)N([C@H](Cc3ccccc3)C(=O)O)C2=O)cc1	> 64	1 (≈ 1.9 µM)	1 (≈ 1.9 µM)	> 64	1 (≈ 1.9 µM)	2 (≈ 3.8 µM)	1 (≈ 1.9 µM)	1 (≈ 1.9 µM)	4	8	Non-toxic	20.2 (≈ 38.4 µM)
O=C(O)[C@@H](Cc1ccccc1)N1C(=O)/C(=C/c2cn(-c3ccccc3)nc2-c2ccccc2)SC1=S	> 64	4 (≈ 7.82 µM)	4 (≈ 7.82 µM)	> 64	4 (≈ 7.82 µM)	2 (≈ 3.91 µM)	4 (≈ 7.82 µM)	8 (≈ 15.6 µM)				
O=C(O)[C@@H](Cc1ccccc1)N1C(=O)/C(=C/c2cn(-c3ccccc3)nc2-c2cccc(Br)c2)SC1=S	> 64	4 (≈ 6.77 µM)	4 (≈ 6.77 µM)	> 64	4 (≈ 6.77 µM)	2 (≈ 3.39 µM)	4 (≈ 6.77 µM)	8 (≈ 13.5 µM)				
O=C(O)[C@@H](Cc1ccccc1)N1C(=O)/C(=C/c2cn(-c3ccccc3)nc2-c2ccc(F)cc2)SC1=S	> 64	1 (≈ 1.89 µM)	1 (≈ 1.89 µM)	> 64	1 (≈ 1.89 µM)	4 (≈ 7.55 µM)	1 (≈ 1.89 µM)	16 (≈ 30.2 µM)	4	8		
O=C(O)[C@@H](Cc1ccccc1)N1C(=O)/C(=C/c2cn(-c3ccccc3)nc2-c2ccc(Br)cc2)SC1=S	> 64	16 (≈ 27.1 µM)	1 (≈ 1.69 µM)	> 64	1 (≈ 1.69 µM)	4 (≈ 6.77 µM)	1 (≈ 1.69 µM)	16 (≈ 27.1 µM)	4	8		
O=C(O)[C@@H](Cc1ccccc1)N1C(=O)/C(=C/c2cn(-c3ccccc3)nc2-c2ccc3ccccc3c2)SC1=S	> 64	16 (≈ 28.5 µM)	16 (≈ 28.5 µM)	> 64	16 (≈ 28.5 µM)	2 (≈ 3.56 µM)	16 (≈ 28.5 µM)	16 (≈ 28.5 µM)				
O=C(O)[C@@H](Cc1ccccc1)N1C(=O)/C(=C/c2cn(-c3ccccc3)nc2-c2ccc([N+](=O)[O-])cc2)SC1=S	> 64	1 (≈ 1.8 µM)	1 (≈ 1.8 µM)	> 64	1 (≈ 1.8 µM)	4 (≈ 7.19 µM)	1 (≈ 1.8 µM)	16 (≈ 28.7 µM)	4	8		
COc1ccccc1-c1nn(-c2ccccc2)cc1/C=C1\SC(=S)N([C@H](Cc2ccccc2)C(=O)O)C1=O	> 64	16 (≈ 29.5 µM)	16 (≈ 29.5 µM)	> 64	16 (≈ 29.5 µM)	2 (≈ 3.69 µM)	16 (≈ 29.5 µM)	16 (≈ 29.5 µM)				
COc1ccc(-c2nn(-c3ccccc3)cc2/C=C2\SC(=S)N([C@H](Cc3ccccc3)C(=O)O)C2=O)cc1	> 64	8 (≈ 14.8 µM)	4 (≈ 7.38 µM)	> 64	4 (≈ 7.38 µM)	4 (≈ 7.38 µM)	4 (≈ 7.38 µM)	16 (≈ 29.5 µM)				
O=C(O)[C@@H](Cc1ccccc1)N1C(=O)/C(=C/c2cn(-c3ccccc3)nc2-c2ccccc2Cl)SC1=S	> 64	1 (≈ 1.83 µM)	1 (≈ 1.83 µM)	> 64	1 (≈ 1.83 µM)	2 (≈ 3.66 µM)	2 (≈ 3.66 µM)	2 (≈ 3.66 µM)	4	8	Non-toxic	30.2 (≈ 55.4 µM)
COc1cccc(-c2nn(-c3ccccc3)cc2/C=C2\SC(=S)N([C@H](Cc3ccccc3)C(=O)O)C2=O)c1	> 64	16 (≈ 29.5 µM)	16 (≈ 29.5 µM)	> 64	16 (≈ 29.5 µM)	4 (≈ 7.38 µM)	16 (≈ 29.5 µM)	16 (≈ 29.5 µM)				
O=C(O)[C@@H](Cc1ccccc1)N1C(=O)/C(=C/c2cn(-c3ccccc3)nc2-c2ccccc2F)SC1=S	> 64	4 (≈ 7.55 µM)	4 (≈ 7.55 µM)	> 64	4 (≈ 7.55 µM)	4 (≈ 7.55 µM)	2 (≈ 3.78 µM)	16 (≈ 30.2 µM)				
CCn1cc(C(=O)O)c(=O)c2cc(F)c(N3CCNCC3)cc21 [NORFLOXACIN]	16 (≈ 50.1 µM)	> 64	8 (≈ 25.1 µM)	16 (≈ 50.1 µM)	4 (≈ 12.5 µM)	2 (≈ 6.26 µM)	> 64	2 (≈ 6.26 µM)				
Cc1onc(-c2ccccc2)c1C(=O)N[C@@H]1C(=O)N2[C@@H]1SC(C)(C)[C@@H]2C(=O)O [OXACILLIN]	> 64	1 (≈ 2.49 µM)	> 64	> 64	> 64	1 (≈ 2.49 µM)	1 (≈ 2.49 µM)	1 (≈ 2.49 µM)				
